# Screening results from PubChem BioAssay.
# E-sel TNF inh – E-selectin induction blockers in HUVEC – imaging, immunofluorescence, high content, primary screen | 120,000 compounds, 0.71% hits | HUVEC TNFa-induced E-selectin immunofluorescence | inhibition, % at 2 µM;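 active = inhibition above the batch mean plus 3 SD, and confirmed as a hit on visual image review, cut at about 43% in these data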;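 also: 0% = TNF-stimulated DMSO wells and 100% = unstimulated control wells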
# MDM2 E3 inh – MDM2-luciferase reporter signal enhancers, primary screen, MDM2 E3 ligase inhibitor project, cell-based, luminescence, 1536-well; cell-based MDM2 ubiquitination luciferase reporter, 2 h; 0 = plate control, 100 = twice control, blank-subtracted; signal enhancement, % at 5 µM; 210,000 compounds, 0.11% hits; AID 1230, 2008;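 active = signal enhancement of 30% or more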;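 also: luminescence tracks abundance of the self-degrading MDM2-luciferase fusion protein; higher signal means inhibition of MDM2 E3 ligase activity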
# Target sequence (Q00987 whole entry, looked up, the tested form may be a part): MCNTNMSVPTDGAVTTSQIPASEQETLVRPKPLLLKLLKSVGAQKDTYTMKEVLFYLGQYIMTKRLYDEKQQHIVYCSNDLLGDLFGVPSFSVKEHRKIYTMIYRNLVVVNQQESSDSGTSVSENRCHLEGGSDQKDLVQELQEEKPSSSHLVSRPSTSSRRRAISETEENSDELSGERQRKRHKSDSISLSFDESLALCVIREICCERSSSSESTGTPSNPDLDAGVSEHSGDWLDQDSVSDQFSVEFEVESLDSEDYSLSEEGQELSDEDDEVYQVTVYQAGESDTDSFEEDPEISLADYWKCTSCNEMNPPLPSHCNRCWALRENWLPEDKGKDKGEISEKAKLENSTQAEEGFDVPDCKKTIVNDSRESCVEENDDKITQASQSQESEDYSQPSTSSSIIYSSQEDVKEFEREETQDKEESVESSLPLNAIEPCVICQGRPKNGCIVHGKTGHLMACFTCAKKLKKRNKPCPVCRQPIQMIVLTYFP
#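 Buffer or medium: Cells held in DMEM | Assay system: Stable mammalian line carrying autodegrading MDM2–luciferase fusion reporter | Quantity: 2000 cells/well | Times: 4 h settle plus 2 h compound, 37 °C | Doses: One concentration, 5 µM, with 0.2% DMSO | Technique: Luminescence with SteadyLite reagent, 15 min at room temperature | Benchmarks: Plate controls and plate blanks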
# TNF death inh – inhibitors of TNF-alpha triggered necroptosis, primary screen, cell-based, Jurkat FADD-/-, single concentration; Jurkat FADD-/- TNF necroptosis rescue, ATP luminescence, 24 h; 0 = TNF only, 100 = no-TNF cells; activation (protection from cell death), % at 10 µM; 220,000 compounds, 0.068% hits; AID 463075, 2010;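 active = activation, meaning protection from cell death, of at least 50% relative to plate controls; inactive = activation below 50%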;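 also: necroptosis triggered by 40 ng/mL TNF-alpha added together with compound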
# zVAD death inh – inhibitors of zVAD-triggered necroptosis, primary screen, L929 cells. L929 zVAD necroptosis rescue, ATP luminescence, 24 h; with zVAD 60 µM. viability rescue, % at 10 µM. 220,000 compounds, 0.38% hits;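 active = activation, scaled between plate controls, above about 75%, limit read from the data; inactive = activation under that limit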;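 also: 0% = zVAD with DMSO and 100% = DMSO alone without zVAD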
# HSV augment – enhancers of HSV replication in host cells, fold increase, host cell viability; HSV replication augmentation in cells; maximum fold increase; 220,000 compounds, 0.005% hits; AID 1956, 2009; in the data active = maximum fold increase above about 1.5; tested in PC3 cells
# An asterisk follows results filed as active; i = inactive; . = no result given. This is a sample that favours compounds with a hit; in the whole collection about 0.89% have one here.
SMILES,E-sel TNF inh,MDM2 E3 inh,TNF death inh,zVAD death inh,HSV augment
COc1ccccc1-n1cnnc1SCC(=O)Nc1cc(C(C)(C)C)nn1-c1ccccc1,-41.4,-5.4,6.8,105.3*,i
COC(=O)c1ccc(OC(=O)CS(=O)c2ccccc2[N+](=O)[O-])cc1 (configuration not stated),.,-19.2,0.1,0.0,i
O=C(CS(=O)c1ccc(C(F)(F)F)cc1[N+](=O)[O-])Oc1ccccc1 (configuration not stated),83.8*,-0.6,0.0,0.1,i
Cc1ccccc1Nc1nnc(SCC2CCCCO2)s1 (configuration not stated),-5.2,-13.9,0.3,.,i
O=C(CN1CCN(Cc2ccccc2Cl)C1=O)NCc1ccco1,63.5*,-8.4,-1.7,0.0,i
O=C(COc1cccc2cccnc12)Nc1ccccc1N1CCOCC1,.,6.8,-0.9,0.2,i
COc1ccccc1-n1cnc2cc(NC(=O)c3ccco3)ccc21,13.3,-9.1,-11.8,8.2,i
COC(=O)CSC1=C(C#N)C(=O)NC(c2ccccc2)S1 (configuration not stated),-3.8,39.6*,-11.1,0.2,i
CCC(CC)C(=O)Nc1cccc(C(=O)Nc2nccs2)c1,0.2,-4.3,3.3,66.9,i
CC1=NN(c2cccc(C(=O)O)c2)C(=O)/C1=C\C=C\c1ccco1,-1.8,36.5*,-6.3,-0.8,.
CCOC(=O)c1ccc(Cl)c(NC(=O)c2cccnc2)c1,.,3.9,1.9,10.8,i
O=C(CSc1nc2ccccc2[nH]1)N1CCN(S(=O)(=O)c2ccc(Cl)cc2)CC1,68.1*,-9.7,-1.2,-0.9,i
CC1(C)CC(=O)C(C2C3=C(CC(C)(C)CC3=O)Oc3ccccc32)C(=O)C1 (configuration not stated),.,-3.8,1.7,0.9,i
NC(=O)c1cnn(-c2cc(Oc3ccccc3)ncn2)c1N,.,-6.7,0.5,9.1,i
CC(C)(C)c1ccc(NC(=O)Nc2ccc(F)cc2)cc1,-7.1,-17.5,4.2,70.7,i
Cc1ccc(F)cc1NC(=O)Nc1cc(C(C)(C)C)nn1C,.,-5.8,6.4,34.4,i
O=C(Nc1cccc(-c2cnc3ccccc3n2)c1)c1ccco1,-8.0,-12.7,-3.6,1.8,i
C=C1C(=O)O[C@@H]2C[C@@H](C)[C@@H]3C=CC(=O)[C@@]3(C)[C@@H](OC(C)=O)[C@H]12,.,35.1*,33.3,130.4*,i
CC(O)c1nc2ccc(C(=O)O)cc2[nH]1 (configuration not stated),.,.,0.4,0.2,i
O=C(CCl)N1N=C(c2ccco2)CC1c1cccs1 (configuration not stated),69.7*,11.4,-12.3,2.0,i
CCOC(=O)C1=C(c2ccccc2)O/C(=C(/C#N)C(F)(F)F)S1,-2.9,68.2*,-12.3,0.5,i
O=C(COc1ccccc1)Nc1ncccn1,12.4,34.5*,0.5,1.5,i
CS(=O)(=O)c1ccc(S(=O)CC(=O)OCc2ccccc2)c([N+](=O)[O-])c1 (configuration not stated),100.0*,-27.9,-16.0,24.3,i
O=C(C/C=N\OCc1ccc([N+](=O)[O-])cc1)Nc1ccc(Br)cc1,.,-14.1,0.5,0.8,i
NC(=O)c1ccc(-n2nnnc2SCC(=O)Nc2ccc(N3CCOCC3)c(Cl)c2)cc1,-18.8,-3.6,-0.1,-0.4,i
SMILES,E-sel TNF inh,MDM2 E3 inh,TNF death inh,zVAD death inh,HSV augment
O=C(c1ccccc1NS(=O)(=O)c1cccc2cccnc12)N1CCOCC1,.,-9.4,0.6,1.3,i
COc1ccc(N/N=C(\C#N)C(N)=O)cc1,.,-4.0,1.6,0.9,i
O=c1[nH]c2ccccc2nc1N1CCOCC1,-0.1,-0.3,-1.0,0.8,i
COc1ccc(/C(C)=N/OCC(=O)N2CC3(C)CC2CC(C)(C)C3)cc1 (configuration not stated),94.0*,-4.4,-0.1,0.1,i
COc1ccc(C(=O)C(CO)Oc2ccccc2OC)cc1OC (configuration not stated),73.4*,-3.7,-0.7,0.9,.
C=CCn1c(SCC(=O)NCc2ccccc2)nnc1-c1ccccc1O,40.4*,-5.2,1.0,.,i
C=CS(=O)(=O)c1ccc(Oc2ccc(S(=O)(=O)C=C)cc2)cc1,99.9*,64.3*,32.2,.,i
